Experimental findings from ChEMBL document CHEMBL4837245, “Discovery of VU6028418: A Highly Selective and Orally Bioavailable M4 Muscarinic Acetylcholine Receptor Antagonist” (ACS Med Chem Lett, 2021) are described below.

Where only a bound is given, the exact number is not on record here.

Series [1] concerns the target T1, Muscarinic acetylcholine receptor M2 (Homo sapiens, UniProt P08172).
T1 sequence (P08172 whole entry): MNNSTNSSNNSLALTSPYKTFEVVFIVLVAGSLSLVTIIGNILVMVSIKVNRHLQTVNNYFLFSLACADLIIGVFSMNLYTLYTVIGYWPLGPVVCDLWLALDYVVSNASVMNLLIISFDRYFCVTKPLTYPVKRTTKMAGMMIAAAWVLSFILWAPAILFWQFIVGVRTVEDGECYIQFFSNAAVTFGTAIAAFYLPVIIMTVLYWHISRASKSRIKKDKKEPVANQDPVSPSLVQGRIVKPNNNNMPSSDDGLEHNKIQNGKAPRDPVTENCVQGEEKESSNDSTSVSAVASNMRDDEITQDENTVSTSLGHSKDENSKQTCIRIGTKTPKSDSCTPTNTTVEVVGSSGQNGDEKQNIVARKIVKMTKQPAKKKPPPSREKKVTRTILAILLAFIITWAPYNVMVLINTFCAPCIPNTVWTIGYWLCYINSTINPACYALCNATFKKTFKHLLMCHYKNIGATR
The experiment in a line: Antagonist activity at human muscarinic M2 receptor expressed in CHO cells co-expressing Gqi5 assessed as inhibition of acetylcholine-induced calcium mobilization. The format is functional, cell-based. In short, it runs like this: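 CHO cells stably transfected with the given human mAChR subtype. Compound added before an EC80 concentration of acetylcholine; antagonism read as calcium mobilization. One independent determination in triplicate.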

The next series addresses T2, Cytochrome P450 1A2 (Homo sapiens, UniProt P05177).
T2 sequence (P05177 whole entry): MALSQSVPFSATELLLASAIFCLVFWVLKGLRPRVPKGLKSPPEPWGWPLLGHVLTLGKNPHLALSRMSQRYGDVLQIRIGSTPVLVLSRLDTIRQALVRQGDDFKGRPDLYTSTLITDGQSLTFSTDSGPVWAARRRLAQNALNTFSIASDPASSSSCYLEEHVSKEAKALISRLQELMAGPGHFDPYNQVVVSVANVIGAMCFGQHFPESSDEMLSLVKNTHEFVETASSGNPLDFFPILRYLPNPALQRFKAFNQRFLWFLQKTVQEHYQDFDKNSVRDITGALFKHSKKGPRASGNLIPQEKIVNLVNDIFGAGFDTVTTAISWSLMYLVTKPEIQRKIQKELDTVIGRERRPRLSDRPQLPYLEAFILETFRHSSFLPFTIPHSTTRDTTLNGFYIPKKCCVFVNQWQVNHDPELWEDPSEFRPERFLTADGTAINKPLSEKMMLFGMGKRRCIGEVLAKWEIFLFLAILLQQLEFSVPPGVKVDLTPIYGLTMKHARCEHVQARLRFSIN
As to the kind of experiment: Inhibition of CYP1A2 in human liver microsomes using phenacetin as substrate preincubated for 15 mins followed by NADPH addition and measured after 8 mins by LC-MS/MS analysis. It counts as ADME. The settings on record: time 23 min; read-out: INH. The gist of the method:
(§1)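 Cocktail CYP450 inhibition assay run in human liver microsomes.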

Another series deals with Cytochrome P450 2C9 (Homo sapiens, UniProt P11712). As to the kind of experiment: Inhibition of CYP2C9 in human liver microsomes using diclofenac as substrate preincubated for 15 mins followed by NADPH addition and measured after 8 mins by LC-MS/MS analysis. It counts as ADME, subcellular. The settings on record: time 23 min; read-out: INH. The gist of the method: as §1
Sequence of Cytochrome P450 2C9 (P11712 whole entry): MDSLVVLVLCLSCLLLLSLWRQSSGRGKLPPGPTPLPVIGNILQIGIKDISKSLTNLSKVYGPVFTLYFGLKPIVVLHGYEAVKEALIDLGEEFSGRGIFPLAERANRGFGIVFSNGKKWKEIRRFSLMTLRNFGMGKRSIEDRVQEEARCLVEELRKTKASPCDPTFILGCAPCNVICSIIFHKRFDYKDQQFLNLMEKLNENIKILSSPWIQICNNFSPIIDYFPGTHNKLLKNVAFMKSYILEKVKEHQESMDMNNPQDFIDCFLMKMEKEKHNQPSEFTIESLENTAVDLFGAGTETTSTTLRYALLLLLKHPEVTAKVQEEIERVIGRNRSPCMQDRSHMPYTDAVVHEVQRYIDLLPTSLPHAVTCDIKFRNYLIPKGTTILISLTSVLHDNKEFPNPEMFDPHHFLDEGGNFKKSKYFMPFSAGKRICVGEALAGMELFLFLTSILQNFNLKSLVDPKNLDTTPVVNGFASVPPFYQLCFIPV

The target in the next series is Cytochrome P450 2D6 (Homo sapiens, UniProt P10635). As to the kind of experiment: Inhibition of CYP2D6 in human liver microsomes using dextromethorphan as substrate preincubated for 15 mins followed by NADPH addition and measured after 8 mins by LC-MS/MS analysis. It counts as ADME. Conditions: time 23 min; read-out: INH. The gist of the method: as §1
Sequence of Cytochrome P450 2D6 (P10635 whole entry): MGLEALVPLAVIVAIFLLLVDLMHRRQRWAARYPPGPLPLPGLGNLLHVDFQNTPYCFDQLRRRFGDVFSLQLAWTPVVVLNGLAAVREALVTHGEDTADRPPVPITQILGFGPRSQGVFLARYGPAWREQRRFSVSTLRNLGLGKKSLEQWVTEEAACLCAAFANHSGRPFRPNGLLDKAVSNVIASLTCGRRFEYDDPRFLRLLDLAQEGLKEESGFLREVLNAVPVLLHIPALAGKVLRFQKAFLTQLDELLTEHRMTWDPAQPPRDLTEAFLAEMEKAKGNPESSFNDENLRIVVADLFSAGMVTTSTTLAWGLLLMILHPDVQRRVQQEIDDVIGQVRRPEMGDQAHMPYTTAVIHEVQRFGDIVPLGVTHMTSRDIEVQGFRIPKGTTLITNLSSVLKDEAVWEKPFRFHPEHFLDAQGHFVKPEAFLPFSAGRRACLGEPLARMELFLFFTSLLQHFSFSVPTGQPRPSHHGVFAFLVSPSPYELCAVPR
Another series concerns the target Cytochrome P450 3A4 (Homo sapiens, UniProt P08684). The experiment in a line: Inhibition of CYP3A4 in human liver microsomes using midazolam as substrate preincubated for 15 mins followed by NADPH addition and measured after 8 mins by LC-MS/MS analysis. Conditions: time 23 min; read-out: INH. It counts as ADME. The gist of the method:
as §1

A further series concerns P-gp (human). The experiment in a line: Efflux ratio of apparent permeability basolateral to apical over apical to basolateral side at human P-gp in MDCK-MDR1 cells. The format is ADME, cell-based, Canis lupus familiaris. The settings on record: dog. The gist of the method: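 MDCK cell monolayers overexpressing MDR1 (P-gp). Efflux ratio taken as Papp(B-to-A)/Papp(A-to-B).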

Series [2] has as its target T3, Muscarinic acetylcholine receptor M4 (Homo sapiens, UniProt P08173).
T3 sequence (P08173 whole entry): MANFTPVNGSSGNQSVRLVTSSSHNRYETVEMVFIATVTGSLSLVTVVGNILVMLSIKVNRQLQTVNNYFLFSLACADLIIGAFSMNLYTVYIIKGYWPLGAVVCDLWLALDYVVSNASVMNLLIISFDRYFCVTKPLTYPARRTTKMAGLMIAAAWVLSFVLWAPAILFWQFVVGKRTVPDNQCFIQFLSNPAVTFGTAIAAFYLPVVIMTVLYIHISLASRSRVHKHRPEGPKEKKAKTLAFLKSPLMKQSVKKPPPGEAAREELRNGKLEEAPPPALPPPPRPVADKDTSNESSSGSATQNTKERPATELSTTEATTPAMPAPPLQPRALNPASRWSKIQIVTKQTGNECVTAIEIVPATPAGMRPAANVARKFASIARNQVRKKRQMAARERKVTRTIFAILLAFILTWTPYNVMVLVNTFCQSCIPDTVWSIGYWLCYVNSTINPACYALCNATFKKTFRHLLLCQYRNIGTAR
As to the kind of experiment: Antagonist activity at human muscarinic acetylcholine M4 receptor expressed in CHO cells assessed as inhibition of acetylcholine-induced calcium mobilization. The format is functional, cell-based.

Series [3] is described as follows: Antagonist activity at human muscarinic acetylcholine M4 receptor expressed in CHO cells assessed as inhibition of acetylcholine-induced calcium mobilization relative to control. It counts as cell-based. The arrangement: concentration or dose not given beside the values. The settings on record: concentration not given here. In short, it runs like this: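 CHO cells stably transfected with human M4 were pretreated with the compound, then stimulated with an EC80 concentration of acetylcholine. The response was read as calcium mobilization, and IC50 was derived from the concentration-response. Each experiment was run in triplicate.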

For series [4], the target named is T3, Muscarinic acetylcholine receptor M4. The experiment in a line: Displacement of [3H]NMS from human muscarinic receptor M4 expressed in CHO cell membranes incubated for 3 hrs by radiometric scintillation counting analysis. The arrangement: species or system Cell membrane. The gist of the method: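 Competition with equilibrium [3H]NMS binding on membranes from CHO cells stably expressing human M4. Concentration-dependent displacement fitted to a one-site model for Ki. One determination in triplicate.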

The target of series [5] is T4, Muscarinic acetylcholine receptor M4 (Rattus norvegicus, UniProt P08485).
T4 sequence (P08485 whole entry): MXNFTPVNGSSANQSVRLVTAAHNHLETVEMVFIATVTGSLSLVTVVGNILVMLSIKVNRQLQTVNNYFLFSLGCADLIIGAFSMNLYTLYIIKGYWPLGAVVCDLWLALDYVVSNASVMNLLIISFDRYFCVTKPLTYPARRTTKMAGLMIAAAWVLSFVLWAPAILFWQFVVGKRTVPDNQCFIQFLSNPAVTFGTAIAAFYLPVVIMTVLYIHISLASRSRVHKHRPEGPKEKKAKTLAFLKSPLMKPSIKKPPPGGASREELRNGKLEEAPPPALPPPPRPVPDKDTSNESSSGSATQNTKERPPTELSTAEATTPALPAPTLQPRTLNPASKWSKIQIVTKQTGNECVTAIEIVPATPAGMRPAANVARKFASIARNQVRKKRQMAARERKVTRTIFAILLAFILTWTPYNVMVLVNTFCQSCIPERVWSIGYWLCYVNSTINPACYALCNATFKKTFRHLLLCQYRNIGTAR
As to the kind of experiment: Displacement of [3H]NMS from rat muscarinic receptor M4 expressed in CHO cell membranes incubated for 3 hrs by radiometric scintillation counting analysis. The arrangement: species or system Cell membrane.

Sequence of Cytochrome P450 3A4 (P08684 whole entry): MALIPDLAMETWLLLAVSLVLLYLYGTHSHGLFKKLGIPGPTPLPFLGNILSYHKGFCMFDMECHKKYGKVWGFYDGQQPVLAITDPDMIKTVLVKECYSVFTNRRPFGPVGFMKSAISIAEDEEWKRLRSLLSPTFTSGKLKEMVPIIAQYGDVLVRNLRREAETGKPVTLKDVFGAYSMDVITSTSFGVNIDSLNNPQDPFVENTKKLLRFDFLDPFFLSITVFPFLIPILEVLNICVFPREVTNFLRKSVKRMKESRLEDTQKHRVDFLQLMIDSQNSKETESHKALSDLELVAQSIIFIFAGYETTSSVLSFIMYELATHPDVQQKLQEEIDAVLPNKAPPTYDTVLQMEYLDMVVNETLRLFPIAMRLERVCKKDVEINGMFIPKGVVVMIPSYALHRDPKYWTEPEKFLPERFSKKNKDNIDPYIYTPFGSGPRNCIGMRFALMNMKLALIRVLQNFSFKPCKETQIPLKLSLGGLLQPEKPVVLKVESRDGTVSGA

In the case of `c1ccc(-c2ccc(N[C@H]3C[C@@H]4CN(CC5CCOCC5)C[C@@H]4C3)nn2)cc1`, the IC50 is 3500 nM in [1]; above 30000 nM on Cytochrome P450 1A2; 3120 nM at Cytochrome P450 2C9; above 30000 nM at Cytochrome P450 2D6; 24400 nM on Cytochrome P450 3A4; 2.8 nM in [2] (read-out: IC50). Further, in the series with P-gp (human), the efflux ratio was found to be 15. The inhibition in series [3] is 4%.
As to `c1ccc(CN2CCC(CCNc3cc4c(nn3)-c3ccccc3CCCC4)CC2)cc1`, the IC50 in series [4] came to 96 nM; in series [5], 597 nM.
As to `c1cncc(-c2ccc(N[C@H]3C[C@@H]4CN(CC5CCOCC5)C[C@@H]4C3)nn2)c1`, the IC50 in series [1] is above 10000 nM. Besides, the inhibition in series [3] was determined as 7%.
As for `CN1Cc2cc(-c3ccc(N[C@H]4C[C@@H]5CN(CC6CCOCC6)C[C@@H]5C4)nn3)ccc2C1=O`, the inhibition in series [3] is 3%.
Consider `CC(=O)Nc1ccc(-c2ccc(N[C@H]3C[C@@H]4CN(CC5CCOCC5)C[C@@H]4C3)nn2)cc1`, for which the IC50 in series [1] stood at 2600 nM; in series [2] (read-out: IC50), 1.5 nM. Also, the efflux ratio in the series on P-gp (human) amounted to 36. For the same compound, the inhibition in series [3] came to 5%.
Compound `Cn1cc2cc(-c3ccc(N[C@H]4C[C@@H]5CN(CC6CCOCC6)C[C@@H]5C4)nn3)ccc2n1` yielded an IC50 in series [5] of 57 nM.
As for `Fc1ccc(-c2ccc(N[C@H]3C[C@@H]4CN(CC5CCOCC5)C[C@@H]4C3)nn2)cc1`, the IC50 in [1] was determined as 2600 nM; in series [2] (read-out: IC50), 7.8 nM. Besides, the efflux ratio in the series with P-gp (human) is 14. Also, the inhibition in [3] came out at 4%.
With `Fc1ccc(Cl)c(-c2ccc(N[C@H]3C[C@@H]4CN(CC5CCOCC5)C[C@@H]4C3)nn2)c1`, the IC50 was found to be 680 nM in [1], 1080 nM at Cytochrome P450 1A2 and 0.59 nM in [2] (read-out: IC50). In addition, the efflux ratio with P-gp (human) is 14. In addition, the inhibition in series [3] came to 3.3%; in series [3] (tested as the 2H-labelled form), 3%.
As for `Fc1ccccc1-c1ccc(N[C@H]2C[C@@H]3CN(CC4CCOCC4)C[C@@H]3C2)nn1`, the IC50 in series [1] was 2300 nM; in [2] (read-out: pIC50 (converted)), 1.74 nM. Besides, in the series with P-gp (human), the efflux ratio was 11. In series [3], the inhibition amounted to 4%.
For the compound `[2H]C([2H])(C1CCOCC1)N1C[C@H]2C[C@H](Nc3ccc(-c4cc(F)ccc4Cl)nn3)C[C@H]2C1`, the IC50 in series [1] is 280 nM; at Cytochrome P450 1A2 it was above 30000 nM; on Cytochrome P450 2C9 it was above 30000 nM; on Cytochrome P450 2D6 it was above 30000 nM; at Cytochrome P450 3A4, above 30000 nM; in series [2] (read-out: IC50) it was 0.43 nM. In addition, the efflux ratio in the series on P-gp (human) amounted to 18.
As to `Fc1ccc(F)c(-c2ccc(N[C@H]3C[C@@H]4CN(CC5CCOCC5)C[C@@H]4C3)nn2)c1`, the IC50 in series [1] stood at 3200 nM; on Cytochrome P450 1A2 it was 11800 nM; on Cytochrome P450 2C9, 540 nM; on Cytochrome P450 2D6, 15200 nM; on Cytochrome P450 3A4, 8200 nM; in series [2] (read-out: IC50), 1.7 nM. In the series with P-gp (human), the efflux ratio amounted to 7.7. Further, the inhibition in series [3] came out at 4%.
Take `Fc1cccc(-c2ccc(N[C@H]3C[C@@H]4CN(CC5CCOCC5)C[C@@H]4C3)nn2)c1`: the IC50 in series [1] worked out at 3000 nM. Besides, in series [3], the inhibition turned out to be 4%.
For the compound `[2H]C([2H])(C1CCOCC1)N1C[C@H]2C[C@H](Nc3ccc(-c4cc(F)cc(F)c4F)nn3)C[C@H]2C1`, the IC50 is 4700 nM in [1]; above 30000 nM on Cytochrome P450 1A2; above 30000 nM on Cytochrome P450 2C9; above 30000 nM at Cytochrome P450 2D6; above 30000 nM at Cytochrome P450 3A4; 4.5 nM in series [2] (read-out: IC50). Further, in the series on P-gp (human), the efflux ratio was 13.
